ChEMBL document CHEMBL3611977, “Synthesis, pharmacological evaluation and docking studies of pyrrole structure-based CB2 receptor antagonists” (Eur J Med Chem, 2015)
pIC50, pKi: −log10 of the molar value. Activity calls are given as the source filed them. No cut-off for these calls is given here.

How the values were obtained:
[1] = biological target: T1, Cannabinoid receptor 2 (Homo sapiens, UniProt P34972); assay: Displacement of [3H]-CP55940 from human CB2 receptor transfected in HEK293EBNA cell membranes after 90 mins by liquid scintillation counting analysis; design: species or system HEK293-EBNA
T1 sequence (P34972 whole entry): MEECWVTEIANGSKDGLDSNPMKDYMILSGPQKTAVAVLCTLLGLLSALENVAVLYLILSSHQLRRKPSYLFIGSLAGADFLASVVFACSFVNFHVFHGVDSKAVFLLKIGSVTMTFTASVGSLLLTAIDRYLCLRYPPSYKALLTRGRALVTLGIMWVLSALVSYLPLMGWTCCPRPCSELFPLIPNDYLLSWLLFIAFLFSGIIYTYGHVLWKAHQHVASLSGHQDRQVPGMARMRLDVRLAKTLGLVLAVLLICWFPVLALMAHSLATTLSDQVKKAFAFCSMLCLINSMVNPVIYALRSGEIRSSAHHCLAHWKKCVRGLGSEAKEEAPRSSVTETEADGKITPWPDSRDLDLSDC
Outline: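 Human CB2-transfected HEK293EBNA membranes (about 0.18 mg/mL protein) in Tris-HCl with EDTA, MgCl₂ and fatty-acid-free BSA, pH 7.4. Compounds were pre-screened at a single concentration, with full curves only if displacement exceeded 50%. Ki from iterative curve fitting, three independent experiments in triplicate.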

[2] = biological target: Cannabinoid receptor 1 (Homo sapiens, UniProt P21554); assay: Displacement of [3H]-CP55940 from human CB1 receptor transfected in HEK293EBNA cell membranes after 90 mins by liquid scintillation counting analysis; design: species or system HEK293-EBNA
Sequence of Cannabinoid receptor 1 (P21554 whole entry): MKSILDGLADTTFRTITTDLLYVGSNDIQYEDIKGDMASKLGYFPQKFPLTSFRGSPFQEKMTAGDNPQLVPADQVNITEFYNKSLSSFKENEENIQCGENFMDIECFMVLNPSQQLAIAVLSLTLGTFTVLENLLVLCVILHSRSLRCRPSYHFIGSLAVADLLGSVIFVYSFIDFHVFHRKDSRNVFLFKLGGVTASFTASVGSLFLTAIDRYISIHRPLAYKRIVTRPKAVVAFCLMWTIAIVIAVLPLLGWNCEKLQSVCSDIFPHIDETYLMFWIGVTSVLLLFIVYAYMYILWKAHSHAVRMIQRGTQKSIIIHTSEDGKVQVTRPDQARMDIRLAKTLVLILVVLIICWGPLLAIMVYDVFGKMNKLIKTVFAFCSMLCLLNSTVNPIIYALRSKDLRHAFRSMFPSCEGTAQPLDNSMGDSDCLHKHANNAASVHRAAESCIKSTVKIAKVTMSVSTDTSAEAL

[3] = biological target: Cannabinoid receptor 2 (Mus musculus) (UniProt P47936); assay: Antagonist/inverse agonist activity at CB2 receptor in mouse BV-2 cells assessed as inhibition of WIN55,212-2-mediated attenuation of LPS-induced PGE2 release at 10 fold Ki after 16 hrs by ELISA immunoassay; format: cell-based
Sequence of Cannabinoid receptor 2 (Mus musculus) (P47936 whole entry): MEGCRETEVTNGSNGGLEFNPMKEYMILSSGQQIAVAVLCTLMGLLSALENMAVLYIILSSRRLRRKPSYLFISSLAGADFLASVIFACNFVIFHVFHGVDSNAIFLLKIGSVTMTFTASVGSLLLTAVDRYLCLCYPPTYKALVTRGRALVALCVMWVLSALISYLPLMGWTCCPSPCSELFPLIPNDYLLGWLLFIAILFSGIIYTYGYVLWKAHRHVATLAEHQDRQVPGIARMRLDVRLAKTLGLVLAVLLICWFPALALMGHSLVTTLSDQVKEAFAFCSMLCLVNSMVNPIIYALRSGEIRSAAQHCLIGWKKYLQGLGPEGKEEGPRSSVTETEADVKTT
Outline: (§1)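 Mouse BV-2 microglia plated at 5 × 10⁵ cells/well on poly-L-ornithine and grown overnight in DMEM with 10% FBS at 37 °C and 5% CO₂. The medium was switched to 1% FBS 1 h before treatment. Cells were then given LPS (E. coli 055:B5) for 16 h, alone or with test compound, and PGE2 release was measured. Data were analysed by one-way ANOVA.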

[4] = biological target: T1, Cannabinoid receptor 2; assay: Antagonist/inverse agonist activity at human CB2 receptor transfected in Chem4 cell membranes after 30 mins by [35S]-GTPgammaS binding assay; format: functional
Outline: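 Purchased CB2R-containing membranes in 20 mM HEPES with 100 mM NaCl and 10 mM MgCl₂, pH 7.4. Compound was added from 10⁻¹¹ to 10⁻⁵ M together with 30 nM CP55,940 and incubated 30 min at 30 °C. Non-specific signal was defined with unlabelled GTPγS. The reaction was stopped by GF/C filtration with phosphate-buffer washes, then scintillation counting.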

[5] = biological target: Cannabinoid receptor 2 (Mus musculus) (UniProt P47936); assay: Antagonist/inverse agonist activity at CB2 receptor in mouse BV-2 cells assessed as LPS-induced PGE2 relaese at 10 fold Ki after 16 hrs by ELISA immunoassay; format: cell-based; outline: as §1
[6] = biological target: Cannabinoid receptor 2 (Mus musculus) (UniProt P47936); assay: Antagonist/inverse agonist activity at CB2 receptor in mouse BV-2 cells assessed as LPS-induced PGE2 relaese at 10 fold Ki after 16 hrs by ELISA immunoassay in presence of CB2R antagonist SR144528; format: cell-based; outline: as §1
[7] = biological target: Cannabinoid receptor 2 (Mus musculus) (UniProt P47936); details: BV-2, 10 uM

Compound | pKi [1] | pKi [2] | also measured
Cc1ccc(Cn2cc(C(=O)NC34CC5CC(CC(C5)C3)C4)cc2-c2ccc(Cl)c(C)c2)cc1 | < 5.30 | < 5.30 | –
Cc1ccc(Cn2cc(C(=O)NN3CCCCC3)cc2-c2ccc(Cl)c(C)c2)cc1 | < 5.30 | < 5.30 | –
Cc1ccc(Cn2cc(C(=O)NCC34CC5CC(CC(C5)C3)C4)cc2-c2ccc(Cl)c(C)c2)cc1 | < 5.30 | < 5.30 | –
Cc1ccc(Cn2cc(CN3CCN(c4ccc(Cl)cc4)CC3)cc2-c2ccc(Cl)c(C)c2)cc1 | < 5.30 | < 5.30 | –
Cc1ccc(Cn2cc(C(=O)Nc3cccc4ccccc34)cc2-c2ccc(Cl)c(C)c2)cc1 | < 5.30 | < 5.30 | –
Cc1ccc(Cn2cc(C(=O)N[C@@H]3C(C)(C)C4CC[C@@]3(C)C4)cc2-c2ccc(Cl)c(C)c2)cc1 | 8.24 | 5.83 | inhibition [3]: Active; pIC50 [4]: 6.77; inhibition [5]: Active; inhibition [6]: Active
Cc1ccc(Cn2cc(C(=O)N[C@@H](C)C3CCCCC3)cc2-c2ccc(Cl)c(C)c2)cc1 | 6.31 | – | –
Cc1ccc(Cn2cc(C(=O)N[C@H](C)C3CCCCC3)cc2-c2ccc(Cl)c(C)c2)cc1 | < 5.30 | < 5.30 | –
Cc1ccc(Cn2cc(CN[C@@H]3C(C)(C)C4CC[C@@]3(C)C4)cc2-c2ccc(Cl)c(C)c2)cc1 | 6.46 | – | –
Cc1ccc(Cn2nc(C(=O)N[C@@H]3CC4CC[C@@]3(C)C4(C)C)cc2-c2ccc(Cl)c(C)c2)cc1 | 8.14 | – | –
Cc1ccc(Cn2cc(C(=O)N3CCCCC3)cc2-c2ccc(Cl)c(C)c2)cc1 | 6.97 | 5.51 | –
Cc1ccc(Cn2cc(C(=O)NN3CCCC3)cc2-c2ccc(Cl)c(C)c2)cc1 | < 5.30 | < 5.30 | –
Cc1ccc(Cn2cc(C(=O)NC3CCCCC3)cc2-c2ccc(Cl)c(C)c2)cc1 | 6.61 | < 5.30 | –
Cc1ccc(Cn2cc(C(=O)NN3CCCCCC3)cc2-c2ccc(Cl)c(C)c2)cc1 | 6.24 | < 5.30 | –
Cc1ccc(Cn2cc(C(=O)N3CCN(c4ccccc4Cl)CC3)cc2-c2ccc(Cl)c(C)c2)cc1 | 5.77 | < 5.30 | –
Cc1ccc(Cn2cc(C(=O)N[C@@H]3CC4CC[C@@]3(C)C4(C)C)cc2-c2ccc(Cl)c(C)c2)cc1 | 6.79 | 6.43 | –
Cc1ccc(Cn2cc(CN3CCN(c4ccc(Cl)c(Cl)c4)CC3)cc2-c2ccc(Cl)c(C)c2)cc1 | < 5.30 | < 5.30 | –
Cc1ccc(Cn2nc(C(=O)N[C@@H]3C(C)(C)[C@@H]4CC[C@@]3(C)C4)cc2-c2ccc(Cl)c(C)c2)cc1 | – | – | inhibition [7]: Active
Cc1ccc(Cn2cc(C(=O)NC[C@@H]3CCC4C[C@@H]3C4(C)C)cc2-c2ccc(Cl)c(C)c2)cc1 | 7.14 | < 5.30 | inhibition [3]: Active; pIC50 [4]: 5.74; inhibition [5]: Active; inhibition [6]: Active
Cc1ccc(Cn2cc(C(=O)N[C@@H]3C[C@@H]4C[C@H]([C@H]3C)C4(C)C)cc2-c2ccc(Cl)c(C)c2)cc1 | < 5.30 | – | –
Cc1ccc(Cn2cc(C(=O)N[C@H]3C[C@@H](C)CC[C@@H]3C(C)C)cc2-c2ccc(Cl)c(C)c2)cc1 | 5.96 | < 5.30 | –
